Test results taken from ChEMBL document CHEMBL1955714, “Synthesis and antidiabetic performance of β-amino ketone containing nabumetone moiety” (Bioorg Med Chem, 2012).
Values after ≈ are worked out from the molar mass of the structure shown.

Key:
Rattus norvegicus = organism: Rattus norvegicus; assay: Inhibition of rat intestine alpha-glucosidase using maltose as substrate after 10 mins by spectrometric analysis relative to acarbose; parameters: concentration or dose not given beside the values
Summary of the method: (§1)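 Enzyme and sample were preincubated at 37 °C for 10 min. Then 0.1 mol L-1 maltose was added and incubated 10 min at room temperature. The reaction was stopped and OD read at 490 nm. Blank (no enzyme, no sample) and negative (no sample) controls were run alongside.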

[1] = target: Peroxisome proliferator-activated receptor (Homo sapiens) (UniProt P37231+Q07869+Q03181); assay: Activation of PPAR in human HepG2 cells at 10 ug/ml after 24 hrs by luciferase reporter gene assay relative to rosiglitazone; format: cell-based
Summary of the method: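 HepG2 cells in low-glucose DMEM with 100 U mL-1 streptomycin/penicillin, plated at 1.5 × 10⁴ per well a day before transfection. At 70% confluence they were co-transfected with pPPRE-Luc (firefly) and phRL-TK (renilla). After 24 h the medium was replaced with sample-containing medium, with rosiglitazone as positive control. Dual firefly/renilla luciferase was read after a further 24 h; untransfected cells served as blank.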

[2] = Inhibition of rat intestine alpha-glucosidase using maltose as substrate after 10 mins by spectrometric analysis; summary of the method: as §1
[3] = target: T1, Peroxisome proliferator-activated receptor (Homo sapiens, UniProt P37231+Q07869+Q03181); assay: Activation of PPAR in human HepG2 cells after 24 hrs by luciferase reporter gene assay; format: cell-based
T1 sequence (P37231 whole entry): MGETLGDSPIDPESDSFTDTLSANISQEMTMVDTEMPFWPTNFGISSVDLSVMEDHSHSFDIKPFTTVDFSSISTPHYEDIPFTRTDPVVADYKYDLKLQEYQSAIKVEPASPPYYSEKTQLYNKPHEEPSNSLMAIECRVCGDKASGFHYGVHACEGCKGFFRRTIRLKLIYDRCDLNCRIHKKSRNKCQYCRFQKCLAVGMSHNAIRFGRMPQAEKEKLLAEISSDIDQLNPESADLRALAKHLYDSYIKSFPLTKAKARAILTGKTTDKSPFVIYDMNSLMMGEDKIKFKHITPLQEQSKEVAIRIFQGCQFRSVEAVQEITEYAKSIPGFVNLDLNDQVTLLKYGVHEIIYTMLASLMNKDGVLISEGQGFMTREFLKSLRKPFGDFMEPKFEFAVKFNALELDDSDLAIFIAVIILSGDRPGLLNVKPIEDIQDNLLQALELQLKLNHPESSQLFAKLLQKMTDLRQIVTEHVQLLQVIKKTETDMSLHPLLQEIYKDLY
T1 sequence (Q07869 whole entry): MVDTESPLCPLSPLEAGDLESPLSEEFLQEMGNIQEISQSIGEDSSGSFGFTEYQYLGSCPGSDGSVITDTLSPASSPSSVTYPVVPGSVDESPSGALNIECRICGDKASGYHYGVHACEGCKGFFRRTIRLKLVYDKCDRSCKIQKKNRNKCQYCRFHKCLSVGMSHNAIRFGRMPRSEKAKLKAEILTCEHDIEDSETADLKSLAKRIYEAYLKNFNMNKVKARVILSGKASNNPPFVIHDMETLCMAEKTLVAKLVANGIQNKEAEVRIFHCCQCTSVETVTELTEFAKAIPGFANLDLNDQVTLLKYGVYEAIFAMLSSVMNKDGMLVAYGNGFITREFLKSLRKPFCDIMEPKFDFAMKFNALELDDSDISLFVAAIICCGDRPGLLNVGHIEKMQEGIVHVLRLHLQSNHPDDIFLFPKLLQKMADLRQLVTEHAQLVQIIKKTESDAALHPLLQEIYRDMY
T1 sequence (Q03181 whole entry): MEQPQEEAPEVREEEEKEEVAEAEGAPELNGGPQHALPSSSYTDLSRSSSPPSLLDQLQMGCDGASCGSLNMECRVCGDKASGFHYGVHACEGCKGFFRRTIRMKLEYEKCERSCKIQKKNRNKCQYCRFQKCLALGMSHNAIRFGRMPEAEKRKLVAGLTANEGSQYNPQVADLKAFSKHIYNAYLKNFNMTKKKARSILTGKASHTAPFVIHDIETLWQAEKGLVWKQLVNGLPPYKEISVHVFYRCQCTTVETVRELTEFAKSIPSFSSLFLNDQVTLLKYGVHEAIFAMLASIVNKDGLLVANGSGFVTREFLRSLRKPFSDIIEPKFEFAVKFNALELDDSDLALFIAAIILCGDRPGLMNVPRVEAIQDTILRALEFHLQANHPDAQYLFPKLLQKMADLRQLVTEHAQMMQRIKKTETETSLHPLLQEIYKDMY

SMILES	inhibition (Rattus norvegicus) [%]	Activity [1] [%]	IC50 [2] [mg/L]	EC50 [3] [mg/L]
CCCCOc1ccc(C(CC(=O)CCc2ccc3cc(OC)ccc3c2)Nc2ccc(S(=O)(=O)Nc3cc(C)on3)cc2)cc1 (stereo unspecified)	14.3	83.3		
COc1cccc(C(CC(=O)CCc2ccc3cc(OC)ccc3c2)Nc2cc(C)on2)c1 (stereo unspecified)	15.8	41.6		
COc1ccc2cc(CCC(=O)CC(Nc3ccc(S(=O)(=O)Nc4cc(C)on4)cc3)c3cccc(F)c3)ccc2c1 (stereo unspecified)	24.7	36.7		
COc1ccc2cc(CCC(=O)CC(Nc3ccc(S(=O)(=O)Nc4cc(C)on4)cc3)c3ccccc3)ccc2c1 (stereo unspecified)	14.9	17.8		
CCCCOc1ccc(C(CC(=O)CCc2ccc3cc(OC)ccc3c2)Nc2ccc(S(N)(=O)=O)cc2)cc1 (stereo unspecified)	-4.69	18		
COc1ccc2cc(CCC(=O)CC(Nc3ccc(S(N)(=O)=O)cc3)c3ccc(Br)cc3)ccc2c1 (stereo unspecified)	79.7	67.3	2.92 (≈ 5.15 µM)	8.21 (≈ 14.5 µM)
COc1ccc2cc(CCC(=O)CC(Nc3cc(C)on3)c3ccc([N+](=O)[O-])cc3)ccc2c1 (stereo unspecified)	24.6	4.18		
COc1ccc2cc(CCC(=O)CC(Nc3ccc(S(=O)(=O)Nc4cc(C)on4)cc3)c3ccc(Cl)c(Cl)c3)ccc2c1 (stereo unspecified)	53.7	22.4		
COc1ccc2cc(CCC(=O)CC(Nc3ccc(S(N)(=O)=O)cc3)c3ccc4c(c3)OCO4)ccc2c1 (stereo unspecified)	-4.32	9.87		
COc1cccc(C(CC(=O)CCc2ccc3cc(OC)ccc3c2)Nc2ccc(S(N)(=O)=O)cc2)c1 (stereo unspecified)	15.7	60.3		
COc1ccc2cc(CCC(=O)CC(Nc3ccc(S(=O)(=O)Nc4cc(C)on4)cc3)c3ccc4c(c3)OCO4)ccc2c1 (stereo unspecified)	19.2	43		
COc1ccc2cc(CCC(=O)CC(Nc3cc(C)on3)c3cccc([N+](=O)[O-])c3)ccc2c1 (stereo unspecified)	24.4	9.11		
COc1ccc2cc(CCC(=O)CC(Nc3ccc(S(=O)(=O)Nc4cc(C)on4)cc3)c3cccc(Cl)c3)ccc2c1 (stereo unspecified)	47.1	19.6		
COc1ccc2cc(CCC(=O)CC(Nc3cc(C)on3)c3ccccc3)ccc2c1 (stereo unspecified)	7.36	5.83		
CCCCOc1ccc(C(CC(=O)CCc2ccc3cc(OC)ccc3c2)Nc2cc(C)on2)cc1 (stereo unspecified)	11	6.33		
COc1cccc(C(CC(=O)CCc2ccc3cc(OC)ccc3c2)Nc2ccc(S(=O)(=O)Nc3cc(C)on3)cc2)c1 (stereo unspecified)	12.7	78.2		
COc1ccc2cc(CCC(=O)CC(Nc3ccc(S(N)(=O)=O)cc3)c3cccc([N+](=O)[O-])c3)ccc2c1 (stereo unspecified)	32.7	14.8		
COc1ccc2cc(CCC(=O)CC(Nc3cc(C)on3)c3cccc(F)c3)ccc2c1 (stereo unspecified)	13.3	30.1		
COc1ccc2cc(CCC(=O)CC(Nc3ccc(S(N)(=O)=O)cc3)c3cccc(C)c3)ccc2c1 (stereo unspecified)	14.1	57.3		
COc1ccc2cc(CCC(=O)CC(Nc3ccc(S(N)(=O)=O)cc3)c3cccc(Cl)c3)ccc2c1 (stereo unspecified)	40.8	58.7		
COc1ccc2cc(CCC(=O)CC(Nc3ccc(S(N)(=O)=O)cc3)c3ccc([N+](=O)[O-])cc3)ccc2c1 (stereo unspecified)	31.6	46.8		
COc1ccc2cc(CCC(=O)CC(Nc3cc(C)on3)c3ccc(Cl)cc3)ccc2c1 (stereo unspecified)	26.3	6.32		
